# Screening results deposited in PubChem BioAssay by Sanford-Burnham Center for Chemical Genomics.
# EBI2 block = EBI2 (human) antagonism | inhibition, % at 5 µM | hit rate 0.81% among 360,000 | P32249 | EBI2 beta-arrestin recruitment, luminescence, 7a,25-OHC stimulated; in the data active = inhibition above about 38%;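 note: enzyme fragment complementation signal reports receptor beta-arrestin coupling in cells; 0% = agonist plus DMSO wells and 100% = wells without agonist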
# Target sequence (P32249 whole entry, looked up, the tested form may be a part): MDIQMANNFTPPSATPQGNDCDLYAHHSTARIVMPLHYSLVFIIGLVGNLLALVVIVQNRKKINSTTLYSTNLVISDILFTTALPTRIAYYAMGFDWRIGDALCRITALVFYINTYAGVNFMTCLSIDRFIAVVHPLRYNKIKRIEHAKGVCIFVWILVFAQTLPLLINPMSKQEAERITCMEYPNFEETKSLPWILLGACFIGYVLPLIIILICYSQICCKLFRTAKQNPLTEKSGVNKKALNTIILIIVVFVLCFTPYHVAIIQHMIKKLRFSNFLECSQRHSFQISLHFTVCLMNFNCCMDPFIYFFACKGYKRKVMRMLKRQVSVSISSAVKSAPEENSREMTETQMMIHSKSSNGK
# SENP1 FRET inh = SENP1 (human) catalytic domain inhibition. Q9P0U3. inhibition, % at 10 µM. hit rate 0.21% among 360,000. recombinant SENP1 catalytic domain, CyPet-SUMO1-YPet FRET cleavage;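 active = inhibition at least 30% at 10 µM, raw YFP signal under a set limit, fluorescence ratio 0.5 to 1.5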;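 note: 0% = enzyme with DMSO and 100% = no enzyme wells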
#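 Compound: 10 µM single point, 0.5% DMSO; Test system: hSENP1 catalytic domain, recombinant; Timing: 50 min reaction at room temperature; Technique: FRET, CFP and YFP emission; Control set: no-enzyme wells low, DMSO-plus-enzyme wells high control.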
# NR3A LBD binder = modulators (binders) of human NR3A ligand-binding domain. NR3A LBD differential scanning fluorimetry, Tm shift; 0% = protein alone, 100% = glycine-bound protein. Tm shift relative to glycine control, % at 25 µM. hit rate 2.5% among 340,000. AID 1259313;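 active = melting temperature shift of at least 10% of the positive control shift, at one fixed dose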
# MPTP block = inhibitors of mitochondrial permeability transition pore. hit rate 1.4% among 360,000. isolated mouse mitochondria, Ca2+ swelling absorbance, 30 min. inhibition, % at 10 µM;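 active = inhibition of 50% or more, scaled per plate between neutral and stimulator controls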;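 note: 0% = DMSO wells given calcium and 100% = 1 mM EGTA wells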
# MPTP counter = mitochondrial membrane potential, counter-screen; shares compounds with MPTP block; isolated mitochondria, Rhodamine 123 fluorescence; inhibition, % at 10 µM; hit rate 78% among 5,000; in the data active = inhibition above about 22%;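 note: 0% = DMSO vehicle and 100% = positive control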
# MPTP abs DR = MPTP inhibition, dose response swelling confirmation; shares compounds with MPTP block; isolated mitochondria swelling, absorbance; IC50, µM; hit rate 58% among 780; in the data active = IC50 below about 20 µM
# MPTP counter DR = counter-screen for mitochondrial permeability transition pore inhibitors, dose response | isolated mitochondria counterscreen, fluorescence read-out | shares compounds with MPTP block | IC50, µM | hit rate 49% among 780; in the data active = IC50 below about 80 µM
# An asterisk follows results filed as active; i = inactive; . = not tested or not shown. Rows were chosen to be rich in hits. Some 4.4% of all compounds tested hit in one or more screens of this group.
SMILES,EBI2 block,SENP1 FRET inh,NR3A LBD binder,MPTP block,MPTP counter,others
CCCCNS(=O)(=O)c1cccc(NC(=O)[C@H]2C[C@H](O)[C@@H](CO)O2)c1,-12,0,.,0,.,
CCN(Cc1ccccc1)S(=O)(=O)c1ccc(C(=O)N(CCCN(C)C)c2nc3cc(OC)ccc3s2)cc1,9,1,-3,65*,-12,MPTP abs DR=i;MPTP counter DR=30*
Cc1cccc(-c2nc(CSCC(=O)N3CCN(c4ccccn4)CC3)c(C)o2)c1,9,4,0,78*,63*,
CCOc1ccc2nc(N3C(=O)/C(=C/c4ccccc4)NC3=S)sc2c1,-12,17,-2,84*,15,
COc1ccc(Nc2nc(OC)nc(OC)n2)cc1,-5,2,-6,-2,.,
CCSc1nnc(NC(=O)CSc2nc(CC)nc3c2c(=O)n(C)c(=O)n3C)s1,-9,3,14*,66*,19,MPTP abs DR=i;MPTP counter DR=>80
C[C@H]1c2cccc(O)c2C(=O)C2C(=O)C3(O)C(=O)C(C(N)=O)C(=O)[C@@H](N(C)C)[C@@H]3[C@@H](O)[C@@H]21 (some centres undefined),-10,8,-3,90*,5,
COc1ccc(C(=O)Cn2nc(CNc3ccc(Br)cc3)[n+]3c2CCCCC3)cc1,1,1,0,0,.,
Cc1cc(C(=O)CSc2nc3ccccc3c(=O)n2C)c(C)n1Cc1ccc2c(c1)OCO2,11,1,-3,97*,94*,
CC(=O)c1c(C)[nH]c(C(=O)COC(=O)c2ccc(C)s2)c1C,4,2,0,1,.,
C/C(=N\NC(=O)C(C)Nc1cccc(Cl)c1)c1ccc([N+](=O)[O-])cc1 (centres undefined),11,0,-8,-4,.,
c1ccc(CNCCCNCCCCNCCCNCc2ccccc2)cc1,2,4,1,84*,-2,MPTP abs DR=1.4*;MPTP counter DR=>80
O=C1C=C(c2ccc(O)cc2)C[C@@H](c2ccc3c(c2)OCO3)C1,16,0,-12,1,.,
C=CCn1c(=NC(=O)c2ccco2)sc2cc(C(=O)OCC)ccc21,11,-10,0,1,.,
O=C(C(=NNc1ccccc1)C(=S)Nc1ccccc1)c1ccccc1,20,1,.,5,.,
CC(C)(C)C(=O)NC1CC2CCCC(C1)N2C(=O)Nc1ccc(Cl)cc1 (centres undefined),-2,1,-1,1,.,
CCOc1ccc(-c2ccc(SCC(=O)NC3CCCCC3)nn2)cc1,19,-5,1,1,.,
O=C(CC1NCCc2ccccc21)Nc1ccc(Cl)cc1 (centres undefined),-7,-1,0,61*,0,MPTP abs DR=9.1*;MPTP counter DR=>80
C/C(=N\Nc1nc2ccccc2[nH]1)c1ccc(N2CCOCC2)cc1,-9,-3,3,5,.,
CC1CCCCC1NC(=S)Nc1ccc(Cl)cc1Cl (centres undefined),0,3,-2,93*,87*,
COc1cc(N)c(Cl)cc1Cl,-5,1,1,-1,.,
CCCCN(CCCC)S(=O)(=O)c1ccc(NC(=O)c2ccc([N+](=O)[O-])cc2Cl)cc1,14,0,4,95*,96*,
COc1ccc(NC(=O)c2cc(-c3cc(Cl)ccc3OC)n[nH]2)cc1OC,18,1,.,0,.,
COc1ccccc1C(=O)N1CCC(C(=O)c2ccc(F)cc2)CC1,0,0,4,3,.,
Cc1nc(CN(C)C(=O)c2cc(COc3ccc4ncccc4c3)on2)cs1,3,-1,0,99*,69*,
SMILES,EBI2 block,SENP1 FRET inh,NR3A LBD binder,MPTP block,MPTP counter,others
C=CCOC(=O)C1=C(C)NC(SCC(=O)Nc2ccc(C)c(Cl)c2)=C(C#N)C1c1ccco1 (centres undefined),35,-8,20*,72*,77*,
Cc1cc(C)nc(SCC(=O)Nc2ccnc3ccccc23)n1,-2,-2,-5,97*,98*,
Cc1csc(=O)n1CCC(=O)OCC(=O)Nc1cc([N+](=O)[O-])ccc1Cl,1,2,-1,-3,.,
Cc1nc2c(OCc3ccc(C(F)(F)F)cc3)cccn2c1N(C)CC1CC1,22,-32,.,81*,107*,
O=C(CCC1CCCN(C(=O)Cn2cnnn2)C1)NCc1ccc(F)c(F)c1 (centres undefined),-7,1,-3,3,.,
O=C(NCc1ccccc1CN1CCCC1)c1cccc(S(=O)(=O)N2CCOCC2)c1,-2,4,1,0,.,
CN(C)S(=O)(=O)c1cccc(NC(=O)CSc2ncnc3ccccc23)c1,-13,-9,-1,84*,66*,
